Published values collected from several papers.
Compare with care: the assays were run in different laboratories.
Effect on: cell growth or viability

SMILES | cell line | assay | setting | endpoint | value
Cc1n[nH]c2ccc3nc(-c4ccc(C(=O)NCCN(C)C)cc4F)c4c(c3c12)CCCC4 | EOL1 |  | 72 h | GI50 | 89 nM
COc1cc(C=NNC(=O)c2nc3ccccc3s2)ccc1O | PC-3 | MTT | 100 µM, 48 h | cell death | 29.4%
CCCCCCCCCCCCCCCCCCOc1cccc(CC(=O)OCC[N+]2(C)CCOCC2)c1 | NCI-H522 | SRB | 10 µM | inhibition | 16.9%
C[C@H](Nc1ccc2c(c1)OCCn1cc(N3C(=O)OC[C@H]3C(F)F)nc1-2)C(N)=O | NCI-H1048 | ATP luminescence | 5 days | EC50 | 0.0003 µM
CCCCCCCCCCCCCCCCCCOc1ccc(CC(=O)OCCC[N+](C)(C)C)cc1 | NCI-H522 | SRB | 10 µM | inhibition | 21.6%
CN(C)CCNC(=O)c1ccc(-c2nc3ccc4[nH]ncc4c3c3c2CCCC3)cc1 | EOL1 |  | 72 h | GI50 | 149 nM
Oc1cccc(-c2nc(N3CCOCC3)c3oc4ncccc4c3n2)c1 | A549 | CCK-8 | 1 µM | inhibition | 20.4%
C=C(NC(=O)C(=C)NC(=O)c1csc(C2=N[C@@H]3c4csc(n4)[C@H]4NC(=O)c5csc(n5)[C@H]([C@](C)(O)[C@@H](C)O)NC(=O)[C@H]5CSC(=N5)/C(=C/C)NC(=O)[C@H]([C@@H](C)O)NC(=O)c5csc(n5)[C@]3(CC2)NC(=O)[C@H](C)NC(=O)C(=C)NC(=O)[C@H](C)NC(=O)[C@H]([C@@H](C)CC)N[C@@H]2C=Cc3c([C@H](C)O)cc(nc3[C@H]2O)C(=O)O[C@@H]4C)n1)C(N)=O | PC-3 |  |  | EC50 | 54.6 µM
Cc1n[nH]c2ccc3nc(-c4ccc(C(=O)NCCN(C)C)cc4F)c4c(c3c12)CCCCC4 | EOL1 |  | 72 h | GI50 | 72 nM
NCC(=O)Nc1ccccc1/N=c1\cc(-c2ccc3c(c2)OCCO3)oc2ccccc12 | A549 | CCK-8 | 1 µM | inhibition | -0.04%
CCCCCCCCCCCCCCCCCCOc1ccccc1CC(=O)OCC[N+]1(C)CCOCC1 | NCI-H522 | SRB | 10 µM | inhibition | 60.1%
CS(=O)(=O)NCCC(=O)Nc1ccccc1/N=c1\cc(-c2ccc3nc(N)oc3c2)oc2ccccc12 | A549 | CCK-8 | 1 µM | inhibition | -5.4%
CCCCCCCCCCCCCCCCCCOc1ccc(CC(=O)OCC[N+]2(C)CCCCC2)cc1 | NCI-H522 | SRB | 10 µM | inhibition | 10.8%
COCCC(=O)Nc1ccccc1/N=c1\cc(-c2ccc3c(c2)OCO3)oc2ccccc12 | A549 | CCK-8 | 1 µM | inhibition | 4.66%
CCCCCCCCCCCCCCCCCCOCC(COP(=O)([O-])OCC[N+](C)(C)C)OC (stereo not shown) | NCI-H522 | SRB | 10 µM | inhibition | 27%
O=C(NN=Cc1ccc(O)cc1)c1nc2ccccc2s1 | PC-3 | MTT | 100 µM, 48 h | cell death | 39.6%
